{
  "source": "paper PMC12746516",
  "about": "(Clinical Pharmacology and Therapeutics, 2025)",
  "key": {"HepG2 cells [1]": {"test_system": "HepG2 cells", "assay": "Cellular respiration assay", "assay_type": "cell-based", "conditions": "HepG2, 1-hour incubation; for decrease in OCR within predicted physiological range (in words): plasma Cmax to liver Cmax", "method_in_brief": "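HepG2 cells incubated 1 h with test compound (parent compounds or metabolites), then run on a Seahorse XFe96 per the Mito Stress Test Kit protocol. Baseline oxygen consumption rate is expressed as fold change versus 0.2% DMSO vehicle. The physiological range spans predicted plasma Cmax to predicted liver Cmax, from a PBPK model using the liver:blood Kp.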"}, "HepG2 cells [2]": {"test_system": "HepG2 cells", "assay": "Oxidative stress assay", "assay_type": "cell-based", "conditions": "HepG2, 24-hour incubation; for concentrations with significant increases in ROS: DHE fluorescence vs 0.2% DMSO", "method_in_brief": "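Intracellular ROS were read by dihydroethidium fluorescence and expressed as fold change versus 0.2% DMSO vehicle, with troglitazone as positive control. Nominal concentrations covered each compound's predicted plasma and liver Cmax (PBPK). Reported values come from the 24-hour exposure; a 1-hour exposure was also run. Plotted with standard deviation; significance by Kruskal–Wallis test.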"}, "human BSEP": {"biological_target": "human BSEP (Homo sapiens, UniProt O95342)", "sequence (O95342 whole entry)": "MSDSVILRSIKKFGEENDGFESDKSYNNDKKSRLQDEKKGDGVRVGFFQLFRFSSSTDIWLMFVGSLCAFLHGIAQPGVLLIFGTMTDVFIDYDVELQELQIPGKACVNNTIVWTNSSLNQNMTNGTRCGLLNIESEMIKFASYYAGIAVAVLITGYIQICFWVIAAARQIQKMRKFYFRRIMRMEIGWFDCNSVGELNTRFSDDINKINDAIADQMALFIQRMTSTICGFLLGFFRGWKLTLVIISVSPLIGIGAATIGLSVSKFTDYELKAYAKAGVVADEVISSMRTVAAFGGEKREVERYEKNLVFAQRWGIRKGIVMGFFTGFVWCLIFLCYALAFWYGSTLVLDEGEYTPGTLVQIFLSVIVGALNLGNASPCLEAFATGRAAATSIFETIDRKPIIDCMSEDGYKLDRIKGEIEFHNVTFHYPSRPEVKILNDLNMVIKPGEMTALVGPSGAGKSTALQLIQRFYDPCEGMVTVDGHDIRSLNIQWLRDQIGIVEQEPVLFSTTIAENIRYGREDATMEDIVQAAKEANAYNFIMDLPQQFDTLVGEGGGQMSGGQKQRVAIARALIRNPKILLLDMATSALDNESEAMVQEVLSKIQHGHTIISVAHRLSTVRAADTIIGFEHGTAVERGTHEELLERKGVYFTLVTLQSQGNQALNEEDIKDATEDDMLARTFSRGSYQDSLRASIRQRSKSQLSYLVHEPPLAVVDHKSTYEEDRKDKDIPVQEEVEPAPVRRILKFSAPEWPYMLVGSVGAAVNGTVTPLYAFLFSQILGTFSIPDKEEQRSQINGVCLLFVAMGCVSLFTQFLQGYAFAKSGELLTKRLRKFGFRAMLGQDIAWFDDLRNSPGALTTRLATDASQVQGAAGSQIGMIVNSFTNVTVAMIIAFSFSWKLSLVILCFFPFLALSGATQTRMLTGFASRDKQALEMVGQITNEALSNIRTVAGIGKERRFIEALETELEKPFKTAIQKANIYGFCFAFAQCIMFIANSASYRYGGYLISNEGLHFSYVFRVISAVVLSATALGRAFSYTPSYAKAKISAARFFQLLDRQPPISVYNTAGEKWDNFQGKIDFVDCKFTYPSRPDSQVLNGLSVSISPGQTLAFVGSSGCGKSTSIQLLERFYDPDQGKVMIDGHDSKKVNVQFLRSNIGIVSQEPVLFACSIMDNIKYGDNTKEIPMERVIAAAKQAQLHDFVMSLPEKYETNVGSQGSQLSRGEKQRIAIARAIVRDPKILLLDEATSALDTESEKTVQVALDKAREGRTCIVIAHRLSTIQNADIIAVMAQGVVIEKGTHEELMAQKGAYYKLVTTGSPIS", "assay": "BSEP inhibition, taurocholate uptake in HEK293 human BSEP vesicles", "assay_type": "biochemical"}, "GSH in the liver": {"test_system": "GSH in the liver", "conditions": "rats, intravenous administration; cited from earlier work"}, "liver GSH": {"test_system": "liver GSH", "conditions": "mice, intravenous, after a toxic dose of acetaminophen; cited from earlier work"}},
  "data": [
    {"smiles": "CC(C)(C)c1cc(C(C)(C)CO)c(O)cc1NC(=O)c1c[nH]c2ccccc2c1=O", "note": "[M1 ivacaftor]", "values": [
      {"measurement": "decrease in OCR within predicted physiological range (in words)", "setting": "HepG2 cells [1]", "result": "did not induce any notable decrease"},
      {"measurement": "concentrations with significant increases in ROS", "setting": "HepG2 cells [2]", "result": 100, "unit": "µM"}
    ]},
    {"smiles": "CC(C)(CO)c1cc2cc(NC(=O)C3(c4ccc5c(c4)OC(F)(F)O5)CC3)c(F)cc2n1C[C@@H](O)CO", "note": "[Tezacaftor, tezacaftor]", "values": [
      {"measurement": "decrease in OCR within predicted physiological range (in words)", "setting": "HepG2 cells [1]", "result": "did not induce a notable decrease in OCR"},
      {"measurement": "IC50", "setting": "human BSEP", "result": "> 100", "unit": "µM"}
    ]},
    {"smiles": "CC(C)(C)c1cc(C(C)(C)C)c(NC(=O)c2c[nH]c3ccccc3c2=O)cc1O", "note": "[Ivacaftor, ivacaftor]", "values": [
      {"measurement": "decrease in OCR at 10 μM", "setting": "HepG2 cells [1]", "result": "~ 50%"},
      {"measurement": "decrease in OCR within predicted physiological range (in words)", "setting": "HepG2 cells [1]", "result": "induced the most prominent decrease in OCR"},
      {"measurement": "magnitude of ROS increase compared with another compound (in words)", "setting": "HepG2 cells [2]", "result": "matched or surpassed that of the positive control, troglitazone"},
      {"measurement": "IC50", "setting": "human BSEP", "result": "> 100", "unit": "µM"}
    ]},
    {"smiles": "CC(=O)N[C@@H](CS)C(=O)O", "note": "[NAC, n‐acetyl cysteine]", "values": [
      {"measurement": "increase in levels of GSH in the liver", "setting": "GSH in the liver", "result": 50, "unit": "%"},
      {"measurement": "recovery of liver GSH compared with untreated values", "setting": "liver GSH", "result": 75, "unit": "%"},
      {"measurement": "recovery of mitochondrial GSH compared with untreated values", "setting": "liver GSH", "result": 45, "unit": "%"}
    ]},
    {"smiles": "[2H]C([2H])([2H])C(c1cc(C(C)(C)C)c(NC(=O)c2c[nH]c3ccccc3c2=O)cc1O)(C([2H])([2H])[2H])C([2H])([2H])[2H]", "note": "[Deutivacaftor, deutivacaftor]", "values": [
      {"measurement": "decrease in OCR at 10 μM", "setting": "HepG2 cells [1]", "result": "~ 50%"},
      {"measurement": "magnitude of ROS increase compared with another compound (in words)", "setting": "HepG2 cells [2]", "result": "nearly identical levels of ROS increases at the same concentrations as ivacaftor"}
    ]},
    {"smiles": "Cc1nn(C)cc1S(=O)(=O)NC(=O)c1ccc(-n2ccc(OCC(C)(C)C(F)(F)F)n2)nc1N1C[C@@H](C)CC1(C)C", "note": "[Elexacaftor, elexacaftor]", "values": [
      {"measurement": "decrease in OCR within predicted physiological range (in words)", "setting": "HepG2 cells [1]", "result": "induced a decrease in OCR"},
      {"measurement": "concentrations with significant increases in ROS", "setting": "HepG2 cells [2]", "result": 40, "unit": "µM"},
      {"measurement": "IC50", "setting": "human BSEP", "result": 37.1, "unit": "µM"}
    ]}
  ]
}
